Shown are actives, neighbours in structure and some others; about 2.2% of the full set was active somewhere.
GRK2 aptamer HTS = human GRK2 inhibition via aptamer displacement. P25098. bead flow cytometry, FAM-aptamer displacement from GRK2. inhibition of aptamer binding, % at 10 µM. actives 0.59% (n = 330,000). AID 488847;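 active = inhibition of aptamer binding above 40%, roughly 3 SD of noise, on plates passing a quality check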;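 also: median bead fluorescence of bound FAM aptamer so fluorescent compounds give negative values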
LMPTP inh = blocks human LMPTP phosphatase; P24666; recombinant LMPTP-A, OMFP fluorogenic substrate, fluorescence intensity; actives 0.22% (n = 360,000); AID 651560; inhibition, % at 20 µM;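 active = compounds that cut the enzyme signal by at least half of the control window in the single-dose screen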;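 also: plate controls were DMSO wells with enzyme plus substrate for no effect and substrate without enzyme for full effect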
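Buffer or medium: Bis-Tris pH 6.0, DTT, detergent; Assay system: LMPTP-A enzyme; Quantity: 0.625 nM enzyme; Detection: endpoint fluorescence intensity; Times: 50 min dark incubation at room temperature; Controls: substrate-only low control, DMSO enzyme-plus-substrate high control; Doses: single 20 µM dose; Read-out: percent inhibition versus substrate-only and uninhibited controls; Reagent: 400 µM OMFP.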
SUMO1-SIM PPI = SUMO1-SIM interaction modulation. P63165. SUMO1 binding to a labelled peptide, TR-FRET, 1 h. inhibition, % at 20 µM. actives 0.33% (n = 360,000). AID 602429; in the data active = inhibition above about 37%
Target sequence (P63165 whole entry, looked up): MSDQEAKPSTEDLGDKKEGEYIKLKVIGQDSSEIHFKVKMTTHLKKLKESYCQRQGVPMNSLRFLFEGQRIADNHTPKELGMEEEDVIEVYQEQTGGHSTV
DNMT1 block = blocks human DNA methyltransferase DNMT1; P26358; actives 0.83% (n = 360,000); DNMT1 molecular beacon, Hinp1I cleavage, fluorescence; inhibition (reported as % activation of signal), % at 10 µM; in the data active = inhibition above about 50%
STEP block = inhibitors of human striatal-enriched phosphatase STEP | P54829 | recombinant STEP, OMFP fluorogenic substrate, fluorescence | inhibition, % at 20 µM | actives 0.25% (n = 360,000);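 active = inhibition at 20 µM, scaled per plate between control wells, above about 37%, limit read from the data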;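 also: 0% = DMSO with enzyme and substrate and 100% = substrate only without enzyme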
Target sequence (P54829 whole entry, looked up): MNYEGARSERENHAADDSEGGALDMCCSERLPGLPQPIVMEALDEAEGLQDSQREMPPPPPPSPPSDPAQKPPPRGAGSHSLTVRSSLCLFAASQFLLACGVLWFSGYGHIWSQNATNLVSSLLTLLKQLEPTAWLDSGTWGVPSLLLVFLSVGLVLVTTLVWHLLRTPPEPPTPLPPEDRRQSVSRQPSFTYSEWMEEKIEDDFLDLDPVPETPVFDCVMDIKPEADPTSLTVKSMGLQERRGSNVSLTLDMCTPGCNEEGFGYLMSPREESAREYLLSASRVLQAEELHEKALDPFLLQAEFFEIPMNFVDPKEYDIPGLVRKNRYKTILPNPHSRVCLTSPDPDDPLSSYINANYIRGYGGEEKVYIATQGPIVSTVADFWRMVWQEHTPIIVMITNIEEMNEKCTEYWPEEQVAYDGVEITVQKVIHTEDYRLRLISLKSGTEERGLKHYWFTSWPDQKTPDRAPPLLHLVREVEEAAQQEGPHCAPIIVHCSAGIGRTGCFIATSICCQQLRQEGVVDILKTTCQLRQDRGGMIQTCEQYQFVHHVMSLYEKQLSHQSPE
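Material: STEP (striatal-enriched tyrosine phosphatase) enzyme, cell-free; Compound dosing: 20 µM single dose in 1% DMSO; Technique: fluorescence read at 480 nm ex / 540 nm em; Times: reaction 20 min, ambient temperature; Medium: 50 mM Bis-Tris pH 6.0 with 2.5 mM DTT and 0.005% Tween 20; Also added: OMFP at 25 µM.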
Scp1 inh = inhibitors of human Scp-1 phosphatase. Q9GZU7. Recombinant Scp1, phosphopeptide, malachite green phosphate absorbance. inhibition, % at 20 µM. actives 0.88% (n = 340,000). AID 493091;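 active = inhibition above about 50% at 20 µM, limit read from the data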;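 also: plate controls were DMSO wells with enzyme for no effect and wells lacking enzyme for full effect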
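Material – SCP-1 phosphatase catalytic domain, residues 76-261 · Buffer or medium – Acidic Tris acetate buffer with magnesium and detergent · Also added – Phospho 17-mer peptide substrate · Compound – single 20 µM dose, 1% DMSO · Times – 45 min room-temperature reaction, 5 min colour, 30 min stabiliser · Technique – Phosphate-binding colour reagent, absorbance read at 630 nm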
Scp1 confirm = Scp-1 (human) inhibition, single-dose confirmed | shares compounds with Scp1 inh | recombinant SCP-1 catalytic domain, phosphate release, malachite green absorbance | inhibition, % at 20 µM | actives 61% (n = 2,500) | AID 540281;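 also: plate controls were DMSO with enzyme for no effect and buffer wells lacking enzyme for full effect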
MG interference = interferes with malachite green readout, flagging false Scp-1 hits; AID 540313; Colorimetric interference counterscreen, malachite green absorbance 630 nm; apparent inhibition (interference), % at 20 µM; 2,500 tested, under 10 active; shares compounds with Scp1 inh;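 also: compounds added after enzyme reaction finished so only phosphate colour detection is probed; plate controls were DMSO wells with completed Scp-1 reaction for no effect and substrate wells lacking enzyme for full effect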
Scp-1 Tm shift = binds human Scp-1, shifting its melting temperature; shares compounds with Scp1 inh; Recombinant SCP1, Sypro Orange thermal shift Tm; thermal shift relative to vanadate control, % at 40 µM; actives 25% (n = 1,500); AID 540329;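 active = substances whose mean melting-temperature shift, as a percentage of the reference inhibitor's shift, reaches about 5.3%, limit read from the data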;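 also: 0% = Tm of DMSO wells and 100% = Tm with sodium orthovanadate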
* marks the source's active call; other numbers are inactive results; . = no result given.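 The calls were made as follows, unless noted: active = inhibition of at least 30% at 20 µM; inactive = the rest.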

SMILES	GRK2 aptamer HTS	LMPTP inh	SUMO1-SIM PPI	DNMT1 block	STEP block	Scp1 inh	Scp1 confirm	MG interference	Scp-1 Tm shift
C=CC#CC1(O)CC(C)[N+](C)(C)CC1C (stereo not drawn)	0.0	-2.6	2.2	5.4	-0.9	103.7*	77.7*	-15.0	-25.6
CCC(c1nnnn1-c1c(C)cccc1C)N1CCCN(Cc2ccc(F)cc2)CC1 (stereo not drawn)	.	-0.1	3.1	.	.	.	.	.	.
CC1CCC(NC(=O)Cn2c(=O)oc3cc(S(=O)(=O)N4CCCC4)ccc32)CC1 (stereo not drawn)	0.0	5.2	1.8	2.2	3.2	63.1*	44.0*	-20.3	-26.2
COc1ccc(NC(=O)N(C)C[C@H]2Oc3ccc(NC(=O)c4ccncc4)cc3C(=O)N([C@H](C)CO)C[C@@H]2C)cc1	4.0	-2.1	-0.3	11.6	-1.4	83.7*	14.6	-13.4	.
CC(NC(=O)/C(C#N)=C/c1ccc(OCC(=O)O)cc1)c1ccccc1 (stereo not drawn)	1.0	-1.5	-7.6	2.2	3.0	98.2*	39.7*	-2.1	0.8
CCn1c(C)c2c([n+]1CC)CC(C)(C)CC2=O	0.0	-1.4	-3.3	0.2	-3.1	55.5*	74.9*	-11.2	-20.2
Cc1cccc(C)c1Nc1cn[nH]c1	.	-2.1	-1.8	-8.1	-0.6	.	.	.	.
Cc1ccc(CN2C(=O)c3ccccc3C2c2nnnn2-c2c(C)cccc2C)cc1 (stereo not drawn)	.	-0.9	2.5	.	.	.	.	.	.
COc1ccc(N2CCN(Cc3nc(-c4ccccc4)no3)CC2)cc1	0.0	-0.8	-2.3	-4.7	-2.7	-9.1	.	.	.
C/C(=N\NC(=O)c1ccccc1O)c1ccc(NC(=O)c2ccccc2)cc1	0.0	11.2	-6.7	1.5	35.6	67.5*	69.2*	-8.4	3.4
COc1ccc(-n2c(SCC(=O)Nc3ccc(NC(C)=O)cc3)nc3ccccc3c2=O)cc1	1.0	-0.9	11.2	-7.6	2.1	-3.7	.	.	.
O=C(Nc1ccc(F)c(Cl)c1)c1cc(C2CCCCN2C(=O)c2ccc3c(c2)CCO3)on1 (stereo not drawn)	.	2.3	-4.0	-17.2	0.2	.	.	.	.
N#C/C(=C\c1c(N2CCOCC2)nc2ccccn2c1=O)S(=O)(=O)c1ccccc1	0.0	0.5	-10.9	4.3	3.1	53.8*	-2.7	-5.7	.
CCC12CCCN3CCC4(C(=C(C(=O)OC)C1)Nc1ccccc14)C32 (stereo not drawn)	.	1.8	-0.8	-3.7	-3.2	61.4*	-9.9	-13.4	.
O=C(CSc1nc2c(sc3ccccc32)c(=O)n1CCO)NCc1ccco1	4.0	1.3	5.4	25.1	2.8	73.9*	63.9*	-6.8	-18.9
O=C1N=c2ccccc2=C1c1sc(NS(=O)(=O)Cc2ccccc2)nc1O	0.0	3.8	5.2	-0.5	9.1	92.8*	83.7*	-6.2	31.1*
Cc1ccc(C)c(C(O)c2ncc(-c3ccc(Cl)cc3)[nH]2)c1 (stereo not drawn)	.	1.1	-0.5	-1.3	-1.9	.	.	.	.
O=C(NC(Cc1ccccc1)C(=O)O)/C(=C/c1ccc([N+](=O)[O-])cc1)NC(=O)c1ccc(Br)o1 (stereo not drawn)	2.0	-1.7	-32.0	4.6	1.8	-1.8	.	.	.
CCOC(=O)C1(C)Oc2ccccc2C(C(=O)OC)=C1C(=O)OC (stereo not drawn)	0.0	-0.2	0.8	7.0	2.4	94.2*	53.5*	-17.3	-2.1
CC/C(=N\NC(=O)CNC(=O)/C=C/c1ccco1)c1ccccc1	2.0	0.0	1.5	9.9	-0.1	94.4*	14.5	-6.0	.
COc1ccc(NC(=O)c2cccc(Oc3ccc([N+](=O)[O-])cc3Cl)c2)cc1	2.0	4.8	-7.2	-6.3	0.5	-20.0	.	.	.
c1coc(-c2nn3c(-c4ccco4)nnc3s2)c1	18.0	-0.3	9.1	34.3	-7.7	41.9	.	.	.
COC(=O)[C@H](CC(C)C)NC(=O)CC[C@H]1O[C@@H](n2cc(C)c(=O)[nH]c2=O)C[C@@H]1O	.	-1.7	27.9	3.2	-1.8	.	.	.	.
Cc1sc(NC(=O)CSc2nnc(COc3ccccc3)n2C)c(C#N)c1C	0.0	-1.3	-0.8	6.1	-1.0	-7.8	.	.	.
Cc1ccc(/C=C/C(=O)O)cc1S(=O)(=O)NCCO	3.0	-1.3	-1.1	3.8	-4.1	1.1	.	.	.
SMILES	GRK2 aptamer HTS	LMPTP inh	SUMO1-SIM PPI	DNMT1 block	STEP block	Scp1 inh	Scp1 confirm	MG interference	Scp-1 Tm shift
Cc1ccn2cc(CCNC(=O)C3CC=CCC3C(=O)O)nc2c1 (stereo not drawn)	2.0	-4.8	-3.6	-1.4	-2.3	55.0*	-6.2	-4.6	.
COCCN(C(=O)C1CCN(C(=O)c2ccccc2C)CC1)c1c(N)n(CC(C)C)c(=O)[nH]c1=O	0.0	-2.3	0.6	5.5	-3.6	63.3*	76.7*	-17.3	-0.9
COc1cc(/C=N/NC(=O)c2cccc([N+](=O)[O-])c2)ccc1O	3.0	-1.5	-15.5	0.0	-4.9	88.6*	-13.9	-12.9	.
CCn1c(SCC(=O)Nc2oc(C)c3c(C)n[nH]c(=O)c23)nc2sc(C)c(C)c2c1=O	2.0	-14.8	-6.0	0.2	1.1	66.0*	-19.1	-13.4	.
COc1ccc(-c2noc(CN3CCN(c4ccccc4)CC3)n2)cc1	1.0	1.2	1.2	-2.8	-3.4	67.5*	-14.7	-12.0	.
NS(=O)(=O)c1ccc(NC(=S)N2CCN(S(=O)(=O)c3ccc(F)cc3)CC2)cc1	5.0	.	.	.	.	.	.	.	.
O=C(CCC(=O)Nc1ccc(Br)cc1)N/N=C/c1cc([N+](=O)[O-])ccc1O	0.0	14.3	-8.1	-0.8	0.2	73.9*	22.9	-9.3	.
Cn1nc(CC(=O)NC2CCCCCC2)c2ccccc2c1=O	0.0	-1.9	-2.0	1.9	4.3	75.6*	-16.6	-15.8	.
Cc1nnc(SCC2=C(C(=O)O)N3C(=O)C(NC(=O)COc4ccccc4)C3SC2)s1 (stereo not drawn)	.	1.0	12.7	8.6	1.8	68.4*	52.8*	-20.8	3.8
Cc1ccc(-c2nc(NC(=O)CSc3nnc4scc(-c5ccccc5)n34)ns2)cc1	0.0	13.1	-4.1	31.9	1.4	63.8*	65.4*	-7.3	-0.4
CCOC(=O)c1ccc2c(c1)N(CC)C(=O)c1ccccc1S2	0.0	0.8	6.0	2.1	-0.3	83.1*	12.7	-9.3	.
CN(C)N=Nc1ccc(S(N)(=O)=O)cc1	0.0	0.2	-2.1	-1.3	2.3	-6.7	.	.	.
[O-]/C(=C(\C(=S)Nc1ccccc1F)[n+]1ccccc1)c1ccc(-c2ccccc2)cc1	1.0	2.3	-5.6	-12.4	0.9	-2.9	.	.	.
C#CCN1C(=O)S/C(=C\c2ccc(-c3ccc(Cl)c(C(=O)O)c3)o2)C1=O	12.0	0.3	-1.3	14.4	13.7	37.9	.	.	.
